This is an account of results in the RNAGym collection of RNA variant scans (doi:10.1126/science.aae0568).

Variants at the floor of the assay were thinned out.

B1: tRNA (parent)
chain: GUUCCGUUGGCGUAAUGGUAACGCGUCUCCCUCCUAAGGAGAAGACUGCGGGUUCGAGUCCCGUACGGAACG

Variants of B1 are the subject of this data set. In words: yeast fitness relative to wild type (ratio to wild type); higher = fitter; tRNA-Arg(CCU), competitive growth, 37 C, YPD. In short, it runs like this:
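Start and end populations of a pooled competition were compared by 100-nucleotide paired-end sequencing of gene amplicons. The Saccharomyces cerevisiae strains carried tRNA-Arg(CCU) gene variants at the native genomic locus, synthesised with a 3% per-site mutation rate at 69 sites, and competed in YPD at 37°C for 24 hours in six parallel replicates. Darwinian fitness relative to wild type was based on the change in genotype frequencies. Genotypes required ≥ 100 starting reads, and estimates < 0.5 were set to 0.5.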
For the variant GUUCCCUUGGCGUAAUGAUAACGCGUCUCCCUCCUAAGGAGAAGACUGCGGGUUCGAAUCCCGUACGGAACG, the yeast fitness was at most 0.5.

Turning to GUUCCGUUGGCCUAAUGGUAACGCGUCUCCCUCCUAAGGAGAAGACUGCGGGUUCGAGUCCCGUGCGGAACG, the yeast fitness is 0.783.

With GUUCCGUUGGCGUAAUGGUAACGCGUCUCCCUCCGAAGGAGAAGACUGCGGGUUCGAGUCCCGUACGGCACG, the yeast fitness worked out at 0.592.

On to GUUCGGUUGGCGUAAUGGUAACGCGUCUCCAUCCUAAGGAGAAGACUGCGGGUUCGAGUCCCGUAGGGAACG, for which the yeast fitness was at most 0.5.

Take GUUCCGUUGGCGUAAUGGUAACGCGUCUCCCUCCUAAGGAGGAGUCUGCGGGUUCGAGUCCCGCACGGACCG: the yeast fitness was at most 0.5.

As to GUUCCGUUGGCGGAAUGGUAACGCGUCUCCAUCCUAAGGAGAAGACUGCGGGUUCGAGUCCCGUACGGAACG, the yeast fitness was found to be 0.833.

With GUUCCGUUGGCGUAAUGGUAACGCGUCUCCCUCCUAAGGAGAUGACUGCGGGUUCGAGUUCCGUACCGAACG, the yeast fitness is 0.636.

With GUUCCGUUGGCGUCCUGGUAACGCGUCUCCCUCGUAAGGAGACGACUGAGGGUUCGAGUCCCGUACGGAACG, the yeast fitness turned out to be 0.627.

For the variant GUUCCGUUGGCGUAAUGGUAACACGUCUCCCUCCUAAGGAGAAGACUGCGGGCUCGAGUCCCGUAAGGAACG, the yeast fitness was at most 0.5.

Turning to GUUCCGUUGGCGUAAUGGUAACGCGUCUCCCUCCUAACGAGAAGACUGCGGGUUCGAGUCCCCUGCGGAACG, the yeast fitness was at most 0.5.

With GUUCCGUUGGCGUAAUGGUUACGCGUCUCCCUCCUAACGAGAAGACUGCCGGUUCGAGUCCCGUCCGGAACG, the yeast fitness is at most 0.5.

With GUUCCGUUGGCGUAACGGUAACGCGUCUCUCUCGUAAGGAGAAGACUGCGGGUUCGAGUCCCGUACGGAACG, the yeast fitness came out at 0.579.

GUUCCGUUGGCGUAAUGGUAACGCGUCUCCCUCCUAAGGAGAAGACUGCGGGUUGGAGACCCGUACGGAACG: the yeast fitness stood at 0.677.

For GUACCGUUGGCGUAACGGUCACGCGUCUCCCUCCUAAGGAGAAGACUGCGGGUUCGAGUCCCGUACGGAACG, the yeast fitness is at most 0.5.

With GUUGCGUCGGCGUAGUGGUAAGACGUCUCCCUCCUAAGGAGAAGACUGAGGGUUCGAGUCCCGUACGGAACG, the yeast fitness was at most 0.5.

For GUUCCGUUGGCGUAAUGGUAACGCGUCUCCCUCAUAAGGAGAAGACUGCGGGUUCGAGUCCCGUACGGAGCG, the yeast fitness worked out at 0.634.

In the case of GAUCCGUUGGCGUAACGGUAACGCGUCUCACUCCUAAGGAGAAGACUGCGGGUUCAAGUCCCGUACGCAACG, the yeast fitness is 0.541.

On to GUUCCCUUGGCGUAAUGGUAACGUGUGUCCCUCCUAAGGAGAAGACUGCGGGUUCGAGUCCCGUACGGAACG, for which the yeast fitness was at most 0.5.

As to GUUCCGUUGGCGUGAUGGGAACGCGUCUCCCUCCUAAGGAGAAGACUCCGGGUUCGAGUCCCGUACGGAACG, the yeast fitness turned out to be 0.736.

Consider GUUCCGUUGGCCUAAUGGUAAAGCGUCUCCCUCCUAAGGAGAAGACUGCGGGUUCGAGUCCCGUACGGAACG, for which the yeast fitness was found to be 1.

In the case of GUCCCGUUGGCGUAAUGGUAACGCGUUUCCCUCCUAAGGAGAAGAAUGCAGGUUCGAGUCCUGUACGGAACG, the yeast fitness was 0.595.

For GUUCCGGUGGCGUAAUGGUAACGCGUCUUCCUCCUAAGGAGAAGACGGCGGGUUCGAGUCCCGUACGGAACG, the yeast fitness is at most 0.5.

Take GUUCCGUUGGCGUAAUGGUAACGCGUUUCCCUCCUAAGGAGAAGACUGCGGGAUCGAGUCCCGUACAGAACG: the yeast fitness is at most 0.5.

In the case of GUUCCGUUAGCGUAAUGGUAACGGGUCUGCCUCCUAAGCAGAAGACUGCGGGUUAGAGUCCCGUACGGAACG, the yeast fitness is at most 0.5.

For GUUGCGUUGGCGUAAUGGUAACGUGUCUCCCUCCCAAGGAGAAGACUGCGGGUUCGAGUCCCGUAUGGAACG, the yeast fitness was found to be 0.559.

Take GUUCCGUUGGUGUAAUGGUAACGCGUCUCCCUCUUAAGGAGAAGACUACGGGUUCGAGUCCCGUACGGAACG: the yeast fitness is at most 0.5.

Turning to GUUCCGUUGGCGUAAUGGCAACGCGUCUCCCUCCUAAAGAAAAGACUGCGGGUUCGAGUCCCGUACGGAACG, the yeast fitness came to 0.577.

Regarding GUUCCGAUGGCGUAAUGGUAACGCAUCUCCUUCCUAAGGAGAAGACUGCGGGUUCGAGUCCCGUACGGAACG, the yeast fitness came to 0.568.

As to GUUCCGUUGGCGUAAUGGUAACGAGUCUACCUCCUAAGGUGAGGACUGGGGGUUCGAGUCCCGUACGGAACG, the yeast fitness was at most 0.5.

As to GUUCCCUCGGUGUAAUGGCUACGCGUCUCCCUCCUAAGGAGCAGACUGCGGGUUCGAGUCCCGUCCGGUACG, the yeast fitness was at most 0.5.

On to GUUCCGUUGGCGUAAUGGCAACGCGUCUGCCUCCUAAGGAGAACACUGCGGGUUCGAGUCCCGUACGGAACG, for which the yeast fitness came to 0.505.

As for GUUCCGUUGGCGUAAUGGUCACGCGUCUCCCUCCUAAGGAGAAGACUGCGGGUUCGAGACCGGUACGGACCG, the yeast fitness was at most 0.5.

As for GUUCCGUUGGCGUAAUAGUAAAGCAUCUCCCUCCUAAGGAGAAGACUGCGGGUUCGAGUCCCGUACGGAACG, the yeast fitness was 0.501.

For the variant GUUCCGAUGGCGUAAUGGUAACGCGUCUCCCUCCUAAGGAGAAGACUGCGGGUUCGAGUCCCGUUCGGAACG, the yeast fitness was determined as 0.996.

Take GAUCCGUUGGCGUAAUGGGUACGCGUCUCCCUCCUAAGGAGAAGACUGCGGGUUCGAGUCCCGCACGGAACG: the yeast fitness was at most 0.5.

For GUUCCGUUGGCGUAAUGGUAAGGCGUCUCCCUCCUAAGGAGAAGGCUGCGGGAUCGAGUCCCGUAGGGAACG, the yeast fitness amounted to 0.565.

In the case of GUUCCGUUCGCGUACUGGUAACGCGUCUACCUCCUAAGGAGAAGACUGCGGGUUCGAAUCGCGUACGGAUCG, the yeast fitness was at most 0.5.

Consider GCUCCGUUGGCGUAAUGGUAACGCGUCUCCCUCCUAAGGAGAAGACUGCGGGUUCGAGUCCCGGAAGGAACG, for which the yeast fitness was at most 0.5.
